What was measured:
Details in all cases: stereoisomer not certain
[1] = target: T1, UniProt Q8VGC6
T1 sequence (whole entry): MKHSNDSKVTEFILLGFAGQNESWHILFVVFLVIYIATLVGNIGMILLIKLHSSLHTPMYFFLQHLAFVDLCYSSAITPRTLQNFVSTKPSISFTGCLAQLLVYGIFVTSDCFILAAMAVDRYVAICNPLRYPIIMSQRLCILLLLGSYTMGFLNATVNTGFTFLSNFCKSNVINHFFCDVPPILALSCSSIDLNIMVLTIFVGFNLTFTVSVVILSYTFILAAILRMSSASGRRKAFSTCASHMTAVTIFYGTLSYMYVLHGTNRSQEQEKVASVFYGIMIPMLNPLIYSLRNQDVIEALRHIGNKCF
In short: (§1)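 Assay methods differ from source to source, frequently being transient luciferase assays in mammalian cell lines. For each receptor–molecule pair, the label responsive (active) applies when the original authors judged the measured signal statistically different from baseline, and non-responsive (inactive) applies otherwise.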

[2] = target: T2, UniProt Q8VGD7
T2 sequence (whole entry): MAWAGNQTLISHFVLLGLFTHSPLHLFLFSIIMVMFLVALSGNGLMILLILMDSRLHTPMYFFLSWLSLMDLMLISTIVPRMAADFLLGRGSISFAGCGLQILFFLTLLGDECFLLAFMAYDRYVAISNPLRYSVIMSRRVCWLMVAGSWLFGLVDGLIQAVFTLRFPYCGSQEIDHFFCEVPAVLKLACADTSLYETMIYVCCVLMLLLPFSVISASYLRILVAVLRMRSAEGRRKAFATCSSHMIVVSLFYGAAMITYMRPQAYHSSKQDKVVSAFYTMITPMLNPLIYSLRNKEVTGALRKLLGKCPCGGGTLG
In short: as §1

[3] = target: T3, UniProt Q8VGH1
T3 sequence (whole entry): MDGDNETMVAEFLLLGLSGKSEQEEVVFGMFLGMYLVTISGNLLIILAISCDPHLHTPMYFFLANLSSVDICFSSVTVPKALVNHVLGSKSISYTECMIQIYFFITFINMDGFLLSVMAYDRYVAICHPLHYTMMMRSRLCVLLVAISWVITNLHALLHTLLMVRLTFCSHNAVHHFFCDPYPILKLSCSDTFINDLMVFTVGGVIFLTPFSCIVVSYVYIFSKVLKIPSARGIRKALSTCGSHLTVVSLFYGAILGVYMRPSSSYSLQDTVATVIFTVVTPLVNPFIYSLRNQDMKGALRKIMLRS
In short: as §1

[4] = target: T4, UniProt Q8VGJ1
T4 sequence (whole entry): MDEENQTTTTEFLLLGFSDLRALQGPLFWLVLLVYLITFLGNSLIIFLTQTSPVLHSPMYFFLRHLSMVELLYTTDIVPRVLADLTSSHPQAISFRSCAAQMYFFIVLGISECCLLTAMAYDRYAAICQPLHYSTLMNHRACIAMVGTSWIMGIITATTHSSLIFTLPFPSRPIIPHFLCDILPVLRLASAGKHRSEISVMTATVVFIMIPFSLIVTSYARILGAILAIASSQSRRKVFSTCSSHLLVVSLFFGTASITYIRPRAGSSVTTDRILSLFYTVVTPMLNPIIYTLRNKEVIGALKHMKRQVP
In short: as §1

[5] = target: T5, UniProt Q8VGJ3
T5 sequence (whole entry): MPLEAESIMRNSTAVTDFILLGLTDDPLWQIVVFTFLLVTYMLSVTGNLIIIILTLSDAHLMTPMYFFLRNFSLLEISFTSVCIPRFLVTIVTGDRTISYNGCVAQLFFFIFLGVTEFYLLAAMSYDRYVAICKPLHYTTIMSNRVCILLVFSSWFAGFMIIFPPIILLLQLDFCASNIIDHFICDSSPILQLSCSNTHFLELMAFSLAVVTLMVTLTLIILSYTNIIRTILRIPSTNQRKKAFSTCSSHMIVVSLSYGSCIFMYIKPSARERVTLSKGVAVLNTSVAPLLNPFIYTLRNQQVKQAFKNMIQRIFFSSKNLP
In short: as §1

[6] = target: T6, UniProt Q8VGJ5
T6 sequence (whole entry): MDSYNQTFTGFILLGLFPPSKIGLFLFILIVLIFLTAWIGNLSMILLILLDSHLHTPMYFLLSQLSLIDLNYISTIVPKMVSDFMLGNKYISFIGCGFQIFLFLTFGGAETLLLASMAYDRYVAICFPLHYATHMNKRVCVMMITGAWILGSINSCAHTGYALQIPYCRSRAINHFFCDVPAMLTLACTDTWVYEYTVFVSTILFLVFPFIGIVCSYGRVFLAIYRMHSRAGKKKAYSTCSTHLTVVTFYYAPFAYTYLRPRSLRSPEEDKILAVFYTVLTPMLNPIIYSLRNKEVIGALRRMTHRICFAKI
In short: as §1

[7] = target: T7, UniProt Q8VGL0
T7 sequence (whole entry): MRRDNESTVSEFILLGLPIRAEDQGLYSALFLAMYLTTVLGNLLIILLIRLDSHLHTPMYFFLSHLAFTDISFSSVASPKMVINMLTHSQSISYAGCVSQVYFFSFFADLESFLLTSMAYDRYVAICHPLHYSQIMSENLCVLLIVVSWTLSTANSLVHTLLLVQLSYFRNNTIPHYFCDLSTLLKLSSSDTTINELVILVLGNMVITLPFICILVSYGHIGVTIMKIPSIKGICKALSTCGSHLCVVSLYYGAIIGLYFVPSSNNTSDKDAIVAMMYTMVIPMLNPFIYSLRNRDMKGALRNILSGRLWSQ
In short: as §1

[8] = target: T8, UniProt Q8VGL7
T8 sequence (whole entry): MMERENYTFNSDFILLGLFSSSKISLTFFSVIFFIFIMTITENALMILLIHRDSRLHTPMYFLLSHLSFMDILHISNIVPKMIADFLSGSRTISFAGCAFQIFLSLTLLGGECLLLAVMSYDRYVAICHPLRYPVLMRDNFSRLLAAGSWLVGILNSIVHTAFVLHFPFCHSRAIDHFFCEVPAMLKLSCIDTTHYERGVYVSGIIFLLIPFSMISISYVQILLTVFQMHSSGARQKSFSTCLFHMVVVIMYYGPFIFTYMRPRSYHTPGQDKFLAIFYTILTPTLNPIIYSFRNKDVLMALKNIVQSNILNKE
In short: as §1

[9] = target: T9, UniProt Q8VGM2
T9 sequence (whole entry): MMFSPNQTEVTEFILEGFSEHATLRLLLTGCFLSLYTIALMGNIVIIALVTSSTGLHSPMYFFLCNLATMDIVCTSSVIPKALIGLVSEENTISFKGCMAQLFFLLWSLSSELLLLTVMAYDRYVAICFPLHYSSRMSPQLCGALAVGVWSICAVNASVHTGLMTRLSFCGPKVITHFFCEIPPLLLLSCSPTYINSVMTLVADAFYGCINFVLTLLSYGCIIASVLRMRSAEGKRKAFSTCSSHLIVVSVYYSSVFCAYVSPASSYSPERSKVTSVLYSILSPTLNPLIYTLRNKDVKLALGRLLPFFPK
In short: as §1

[10] = target: T10, UniProt Q8VGP6
T10 sequence (whole entry): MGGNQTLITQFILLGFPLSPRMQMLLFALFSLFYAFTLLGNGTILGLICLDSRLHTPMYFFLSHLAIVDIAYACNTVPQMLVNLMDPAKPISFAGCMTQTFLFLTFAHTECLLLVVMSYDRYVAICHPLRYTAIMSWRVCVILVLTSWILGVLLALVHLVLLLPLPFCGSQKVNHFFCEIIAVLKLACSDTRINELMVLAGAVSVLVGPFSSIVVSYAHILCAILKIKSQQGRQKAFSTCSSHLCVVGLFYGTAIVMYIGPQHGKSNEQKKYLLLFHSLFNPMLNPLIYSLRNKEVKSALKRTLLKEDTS
In short: as §1

[11] = target: T11, UniProt Q8VGQ3
T11 sequence (whole entry): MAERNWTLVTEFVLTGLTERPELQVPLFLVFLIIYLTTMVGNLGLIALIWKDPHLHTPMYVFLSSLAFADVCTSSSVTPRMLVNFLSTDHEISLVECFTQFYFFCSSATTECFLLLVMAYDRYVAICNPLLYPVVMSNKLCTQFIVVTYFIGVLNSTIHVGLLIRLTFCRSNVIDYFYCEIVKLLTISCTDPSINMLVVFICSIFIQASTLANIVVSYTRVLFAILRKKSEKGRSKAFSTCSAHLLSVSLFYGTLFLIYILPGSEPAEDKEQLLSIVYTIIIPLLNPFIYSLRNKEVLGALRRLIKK
In short: as §1

[12] = target: T12, UniProt Q8VGT4
T12 sequence (whole entry): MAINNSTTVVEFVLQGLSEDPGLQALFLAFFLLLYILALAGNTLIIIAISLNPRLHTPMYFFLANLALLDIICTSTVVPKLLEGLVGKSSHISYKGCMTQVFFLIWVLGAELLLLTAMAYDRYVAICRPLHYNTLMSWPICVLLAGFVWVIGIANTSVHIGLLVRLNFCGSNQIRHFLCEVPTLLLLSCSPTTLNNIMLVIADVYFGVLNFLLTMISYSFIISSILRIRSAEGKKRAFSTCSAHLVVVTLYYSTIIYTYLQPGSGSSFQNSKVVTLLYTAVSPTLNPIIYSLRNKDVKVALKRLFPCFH
In short: as §1

[13] = target: T13, UniProt Q8VGU3
T13 sequence (whole entry): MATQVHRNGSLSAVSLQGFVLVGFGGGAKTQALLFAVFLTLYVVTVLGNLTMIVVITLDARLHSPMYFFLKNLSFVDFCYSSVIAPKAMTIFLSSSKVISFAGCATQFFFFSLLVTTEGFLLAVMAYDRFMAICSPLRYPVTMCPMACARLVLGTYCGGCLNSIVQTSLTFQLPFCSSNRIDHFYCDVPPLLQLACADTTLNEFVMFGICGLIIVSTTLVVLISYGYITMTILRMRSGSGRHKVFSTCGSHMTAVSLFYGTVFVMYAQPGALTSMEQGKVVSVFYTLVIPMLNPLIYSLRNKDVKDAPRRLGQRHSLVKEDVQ
In short: as §1

[14] = target: T14, UniProt Q8VGV1
T14 sequence (whole entry): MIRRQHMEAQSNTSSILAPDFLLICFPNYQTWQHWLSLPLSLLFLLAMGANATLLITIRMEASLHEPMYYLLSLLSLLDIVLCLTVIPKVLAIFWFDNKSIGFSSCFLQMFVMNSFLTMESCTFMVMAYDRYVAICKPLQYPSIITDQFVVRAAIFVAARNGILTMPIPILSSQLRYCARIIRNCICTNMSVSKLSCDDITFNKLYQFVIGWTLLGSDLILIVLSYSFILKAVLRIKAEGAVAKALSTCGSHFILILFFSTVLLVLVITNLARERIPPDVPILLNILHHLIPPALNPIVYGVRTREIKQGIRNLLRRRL
In short: as §1

[15] = target: T15, UniProt Q8VGV7
T15 sequence (whole entry): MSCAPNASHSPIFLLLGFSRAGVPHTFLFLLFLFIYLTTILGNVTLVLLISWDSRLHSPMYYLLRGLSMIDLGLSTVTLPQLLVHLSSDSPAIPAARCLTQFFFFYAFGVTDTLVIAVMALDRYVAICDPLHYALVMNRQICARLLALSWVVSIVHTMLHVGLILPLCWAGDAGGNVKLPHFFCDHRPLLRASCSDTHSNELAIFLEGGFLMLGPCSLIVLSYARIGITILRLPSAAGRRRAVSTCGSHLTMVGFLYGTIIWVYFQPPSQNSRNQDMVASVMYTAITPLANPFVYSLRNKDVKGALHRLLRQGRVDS
In short: as §1

[16] = target: T16, UniProt Q8VGX3
T16 sequence (whole entry): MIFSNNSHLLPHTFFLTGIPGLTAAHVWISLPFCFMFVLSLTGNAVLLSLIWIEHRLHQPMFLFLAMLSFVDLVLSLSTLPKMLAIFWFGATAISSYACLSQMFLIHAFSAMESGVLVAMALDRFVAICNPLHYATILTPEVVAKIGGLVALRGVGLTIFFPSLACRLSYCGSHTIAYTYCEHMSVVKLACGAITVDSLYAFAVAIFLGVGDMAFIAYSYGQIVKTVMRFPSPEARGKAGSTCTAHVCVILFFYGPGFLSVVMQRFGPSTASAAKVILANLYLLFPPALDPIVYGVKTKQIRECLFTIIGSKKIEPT
In short: as §1

[17] = target: T17, UniProt Q8VGX5
T17 sequence (whole entry): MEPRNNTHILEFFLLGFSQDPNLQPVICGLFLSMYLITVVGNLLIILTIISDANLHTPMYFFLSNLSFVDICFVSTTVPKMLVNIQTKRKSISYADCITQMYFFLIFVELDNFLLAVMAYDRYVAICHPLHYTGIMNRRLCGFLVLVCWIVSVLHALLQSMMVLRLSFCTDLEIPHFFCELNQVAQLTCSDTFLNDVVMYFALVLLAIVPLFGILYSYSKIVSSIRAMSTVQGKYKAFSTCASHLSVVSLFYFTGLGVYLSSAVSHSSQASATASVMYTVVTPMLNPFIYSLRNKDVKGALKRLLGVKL
In short: as §1

Measured: odorant receptor agonist call

CCCCC(=O)CC
active: [1] | [6]
inactive: all other assays above

Reference: the M2OR odorant receptor database
